Measured values: ChEMBL document CHEMBL4627381, “Licochalcone A Selectively Resensitizes ABCG2-Overexpressing Multidrug-Resistant Cancer Cells to Chemotherapeutic Drugs” (J Nat Prod, 2020)

Tests used:
[1] = molecular target: T1, Broad substrate specificity ATP-binding cassette transporter ABCG2 (Homo sapiens, UniProt Q9UNQ0); assay: Reversal of human ABCG2-mediated multidrug resistance in HEK293/R482 cells assessed as fold change in mitoxantrone IC50 at 3 uM after 72 hrs by CCK8 assay relative to mitoxantrone IC50; type: cell-based
T1 sequence (Q9UNQ0 whole entry): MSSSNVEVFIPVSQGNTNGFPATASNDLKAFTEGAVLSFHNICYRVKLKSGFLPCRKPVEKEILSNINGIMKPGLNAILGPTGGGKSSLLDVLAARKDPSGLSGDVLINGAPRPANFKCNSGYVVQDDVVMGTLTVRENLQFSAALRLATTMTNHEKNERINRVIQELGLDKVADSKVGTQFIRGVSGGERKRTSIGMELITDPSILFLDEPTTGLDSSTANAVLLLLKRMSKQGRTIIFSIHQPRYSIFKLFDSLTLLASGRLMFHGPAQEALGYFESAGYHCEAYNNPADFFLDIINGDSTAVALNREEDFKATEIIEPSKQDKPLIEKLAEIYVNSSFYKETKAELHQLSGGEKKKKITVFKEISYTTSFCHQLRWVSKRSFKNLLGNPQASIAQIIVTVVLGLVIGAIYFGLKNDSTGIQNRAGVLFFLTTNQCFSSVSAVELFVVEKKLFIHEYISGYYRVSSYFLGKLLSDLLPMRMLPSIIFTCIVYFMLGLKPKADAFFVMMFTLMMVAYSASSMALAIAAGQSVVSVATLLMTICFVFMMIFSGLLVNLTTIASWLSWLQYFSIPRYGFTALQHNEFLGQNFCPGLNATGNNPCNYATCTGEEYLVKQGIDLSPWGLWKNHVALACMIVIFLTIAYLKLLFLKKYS
Summary of the method: (§1)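 Cells were seeded at 5000/well for 24 h, then given colchicine, etoposide, mitoxantrone or topotecan ± non-toxic modulator (0.5–3.0 μM) for 72 h, with DMSO up to 0.5%. IC50 came from fitted curves (mean ± SD, three experiments). Fold-reversal = IC50 without modulator ÷ IC50 with modulator.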

[2] = molecular target: T1, Broad substrate specificity ATP-binding cassette transporter ABCG2; assay: Reversal of human ABCG2-mediated multidrug resistance in HEK293/R482 cells assessed as fold change in mitoxantrone IC50 at 2 uM after 72 hrs by CCK8 assay relative to mitoxantrone IC50; type: cell-based; summary of the method: as §1
S1-M1-80 [3] = assay: Induction of apoptosis in human S1-M1-80 cells harboring ABCG2 (unknown origin) assessed as necrotic cells at 10 uM incubated for 48 hrs by annexin V/propidium iodide staining based flow cytometry (reference value: 0.3%); type: functional
S1-M1-80 [4] = assay: Induction of apoptosis in human S1-M1-80 cells harboring ABCG2 (unknown origin) assessed as late apoptotic cells at 10 uM incubated for 48 hrs by annexin V/propidium iodide staining based flow cytometry (reference value: 2.9%); type: functional
S1 [5] = assay: Induction of apoptosis in human S1 cells assessed as early apoptotic cells at 10 uM incubated for 48 hrs by annexin V/propidium iodide staining based flow cytometry (reference value: 2%); type: functional
Summary of the method: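 S1 cells were exposed for 48 h to DMSO, 10 μM compound, 5 μM topotecan, or 5 μM topotecan plus 10 μM compound. They were then stained with 1.25 μg/mL annexin V–FITC and 0.1 mg/mL PI for 15 min at room temperature. 10000 cells per sample were analysed by flow cytometry; three independent experiments.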

[6] = molecular target: T1, Broad substrate specificity ATP-binding cassette transporter ABCG2; assay: Modulation of ABCG2 (unknown origin) expressed in S1-M1-80 cells assessed as increase in intracellular pheophorbide A accumulation at 20 uM incubated for 1 hr by FACScan flow cytometry; type: cell-based; details: s1-m1-80, 1 h
Summary of the method: (§2)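 Cells held drug-free 7 days. 3 × 10^5 cells were suspended in IMDM with 5% FCS and loaded with pheophorbide A (ex 395/em 670 nm) for 1 h, with or without LCA (20 μM for single-concentration accumulation) or Ko143 3 μM as reference. Read immediately by flow cytometry. Efflux inhibition was run over a concentration range; mean ± SD of three experiments.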

[7] = molecular target: T1, Broad substrate specificity ATP-binding cassette transporter ABCG2; assay: Modulation of human ABCG2 expressed in HEK293/R482 cells assessed as increase in intracellular pheophorbide A accumulation at 20 uM incubated for 1 hr by FACScan flow cytometry; type: cell-based; summary of the method: as §2
[8] = molecular target: ATP-dependent translocase ABCB1 (Homo sapiens, UniProt P08183); assay: Modulation of human ABCB1 expressed in HEK293/MDR19 cells assessed as increase in intracellular calcein-AM accumulation at 20 uM incubated for 10 mins by FACScan flow cytometry; type: cell-based
Summary of the method: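 Cells held drug-free 7 days. 3 × 10^5 cells in IMDM with 5% FCS were loaded with calcein-AM for 10 min, with or without 20 μM LCA. Reference inhibitors were tariquidar 3 μM (ABCB1) and MK-571 25 μM (ABCC1). Calcein fluorescence (ex 485/em 535 nm) was read by flow cytometry; at least three independent experiments.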

S1 [9] = assay: Cytotoxicity against human S1 cells after 72 hrs by MTT assay; type: functional, cell-based; details: S1, 72 h
Summary of the method: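 Cells seeded at 5000/well, allowed 24 h, then exposed to a concentration series for 72 h at 37 °C in DMSO vehicle (up to 0.5% v/v). HEK293 lines were read with CCK-8 and cancer lines with MTT. IC50 was taken from fitted dose-response curves over at least three independent experiments. Lines were kept drug-free for 7 days before assay.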

NCI-H460 [10] = assay: Effect on mitoxantrone-induced cytotoxicity against human H460 cells assessed as fold change in mitoxantrone IC50 at 2 uM after 72 hrs by MTT assay relative to mitoxantrone IC50; type: functional
Summary of the method: (§3)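 Parental S1 colon and H460 lung cancer cells were exposed for 72 h to a mitoxantrone or topotecan concentration series, with or without modulator at 0.5–3.0 μM, and read by MTT. Fold-reversal is IC50 without modulator divided by IC50 with modulator, taken from dose-response curves of three independent experiments.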

NCI-H460 [11] = assay: Effect on mitoxantrone-induced cytotoxicity against human H460 cells assessed as fold change in mitoxantrone IC50 at 0.5 uM after 72 hrs by MTT assay relative to mitoxantrone IC50; type: functional; summary of the method: as §3
S1 [12] = assay: Effect on topotecan-induced cytotoxicity against human S1 cells assessed as fold change in topotecan IC50 at 0.5 uM after 72 hrs by MTT assay relative to topotecan IC50; type: functional; summary of the method: as §3
HEK293 [13] = assay: Effect on topotecan-induced cytotoxicity against HEK293 cells assessed as fold change in topotecan IC50 at 3 uM after 72 hrs by CCK8 assay relative to topotecan IC50; type: cell-based; details: human, hek293, 72 h
Summary of the method: (§4)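 Reversal assay in parental pcDNA-HEK293 and transfected HEK293 lines (ABCB1 for colchicine, ABCC1 for etoposide, ABCG2 for mitoxantrone/topotecan). Substrate drug series was given with or without nontoxic modulator (0.5, 1.0, 2.0 or 3.0 μM) for 72 h, with a CCK-8 read-out. Fold-reversal is substrate IC50 without modulator divided by IC50 with modulator. Three independent experiments.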

HEK293 [14] = assay: Effect on etoposide-induced cytotoxicity against HEK293 cells assessed as fold change in etoposide IC50 at 1 uM after 72 hrs by CCK8 assay relative to etoposide IC50; type: cell-based; details: human, hek293, 72 h; summary of the method: as §4
HEK293 [15] = assay: Effect on Colchicine-induced cytotoxicity against HEK293 cells assessed as fold change in colchicine IC50 at 3 uM after 72 hrs by CCK8 assay relative to colchicine IC50; type: cell-based; details: human, hek293, 72 h; summary of the method: as §4

Sequence of ATP-dependent translocase ABCB1 (P08183 whole entry): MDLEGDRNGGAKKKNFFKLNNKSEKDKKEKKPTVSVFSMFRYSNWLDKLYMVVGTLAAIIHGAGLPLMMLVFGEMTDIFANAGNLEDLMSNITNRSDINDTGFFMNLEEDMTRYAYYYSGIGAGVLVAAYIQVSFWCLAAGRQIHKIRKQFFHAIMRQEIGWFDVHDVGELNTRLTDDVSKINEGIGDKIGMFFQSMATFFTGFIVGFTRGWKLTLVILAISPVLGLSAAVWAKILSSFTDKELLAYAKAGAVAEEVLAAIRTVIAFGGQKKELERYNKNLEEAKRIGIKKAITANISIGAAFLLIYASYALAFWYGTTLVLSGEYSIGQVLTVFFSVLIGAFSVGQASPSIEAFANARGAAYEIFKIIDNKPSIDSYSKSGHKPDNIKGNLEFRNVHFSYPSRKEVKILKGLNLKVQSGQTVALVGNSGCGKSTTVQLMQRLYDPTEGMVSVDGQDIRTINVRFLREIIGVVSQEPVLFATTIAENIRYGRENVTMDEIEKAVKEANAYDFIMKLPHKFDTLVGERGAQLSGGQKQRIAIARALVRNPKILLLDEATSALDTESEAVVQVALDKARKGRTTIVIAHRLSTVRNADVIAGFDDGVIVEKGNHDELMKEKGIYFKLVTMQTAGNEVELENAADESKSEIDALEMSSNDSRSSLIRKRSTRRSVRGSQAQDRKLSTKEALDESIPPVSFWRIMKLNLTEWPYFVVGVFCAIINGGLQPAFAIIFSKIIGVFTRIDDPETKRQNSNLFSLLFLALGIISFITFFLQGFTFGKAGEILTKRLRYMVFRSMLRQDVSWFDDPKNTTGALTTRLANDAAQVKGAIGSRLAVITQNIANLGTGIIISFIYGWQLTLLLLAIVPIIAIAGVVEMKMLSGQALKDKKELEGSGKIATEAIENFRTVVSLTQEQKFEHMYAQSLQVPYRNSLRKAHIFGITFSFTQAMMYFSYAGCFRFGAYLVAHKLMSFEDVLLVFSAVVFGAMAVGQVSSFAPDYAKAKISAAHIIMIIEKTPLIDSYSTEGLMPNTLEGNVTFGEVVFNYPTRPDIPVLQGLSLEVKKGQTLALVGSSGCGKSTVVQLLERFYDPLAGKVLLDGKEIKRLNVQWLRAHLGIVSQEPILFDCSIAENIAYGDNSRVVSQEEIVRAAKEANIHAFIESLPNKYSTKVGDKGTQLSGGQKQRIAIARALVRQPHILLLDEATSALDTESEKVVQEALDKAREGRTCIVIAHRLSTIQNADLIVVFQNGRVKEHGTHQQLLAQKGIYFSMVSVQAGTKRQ

SMILES: C=CC(C)(C)c1cc(/C=C/C(=O)c2ccc(O)cc2)c(OC)cc1O [LICOAGROCHACONE A]
- fold change (FC) [1]: 8.1
- fold change (FC) [2]: 6.5
- Activity (S1-M1-80 [3]): 0.2%
- Activity (S1-M1-80 [4]): 2.9%
- Activity (S1 [5]): 1.7%
- Activity [6]: Active
- Activity [7]: Active
- Activity [8]: Not Active
- IC50 (S1 [9]): 10 to 50 µM
- fold change (FC) (NCI-H460 [10]): 1.1
- fold change (FC) (NCI-H460 [11]): 0.8
- fold change (FC) (S1 [12]): 0.9
- fold change (FC) (HEK293 [13]): 1
- fold change (FC) (HEK293 [14]): 0.7
- fold change (FC) (HEK293 [15]): 0.9
